In ChEMBL document CHEMBL3860025, “Antiproliferative and Anti-inflammatory Withanolides from Physalis angulata” (J Nat Prod, 2016):

Tests used:
[1] = Antiproliferative activity against human 22Rv1 cells assessed as inhibition of cell viability after 48 hrs by MTT reduction assay; format: functional, cell-based, CWR22R; conditions: 22Rv1, 48 h
Procedure, shortened: (§1)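 Cells grown in RPMI-1640 or EMEM with 10% FBS at 37 °C under 5% CO2. Seeded at 1 × 10^4 cells/well for 12 h, then exposed to a range of compound concentrations for 48 h. Viability read by MTT reduction. 5-Fluorouracil was the positive control. Each assay was repeated three times, and IC50 reported as mean ± SD.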

[2] = Antiproliferative activity against human C4-2B cells assessed as inhibition of cell viability after 48 hrs by MTT reduction assay; format: functional, cell-based; conditions: LNCaP C4-2B; procedure, shortened: as §1
[3] = Antiproliferative activity against human 786-0 cells assessed as inhibition of cell viability after 48 hrs by MTT reduction assay; format: functional, cell-based; conditions: 786-0, 48 h; procedure, shortened: as §1
[4] = Antiproliferative activity against human A375-S2 cells assessed as inhibition of cell viability after 48 hrs by MTT reduction assay; format: functional, cell-based; conditions: A375-S2, 48 h; procedure, shortened: as §1
[5] = Antiproliferative activity against human ACHN cells assessed as inhibition of cell viability after 48 hrs by MTT reduction assay; format: functional, cell-based; procedure, shortened: as §1
[6] = Antiproliferative activity against human A498 cells assessed as inhibition of cell viability after 48 hrs by MTT reduction assay; format: functional, cell-based; conditions: A498, 48 h; procedure, shortened: as §1
[7] = Antiinflammatory activity in mouse RAW264.7 cells assessed as inhibition of LPS-induced nitric oxide production after 24 hrs by Griess assay; format: functional, cell-based; conditions: RAW264.7, 24 h
Procedure, shortened: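 RAW 264.7 macrophages seeded at 1 × 10^6 cells/well, then incubated 24 h at 37 °C with LPS (1 μg/mL), with or without test compounds. NO measured by Griess reagent (0.1% N-(1-naphthyl)ethylenediamine plus 1% sulfanilamide in 5% H3PO4), absorbance at 540 nm. NO concentration and inhibition rate calculated from a standard curve. Hydrocortisone served as positive control.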

| SMILES | IC50 [1] [nM] | IC50 [2] [nM] | IC50 [3] [nM] | IC50 [4] [nM] | IC50 [5] [nM] | IC50 [6] [nM] | IC50 [7] [nM] |
| --- | --- | --- | --- | --- | --- | --- | --- |
| CC(=O)O[C@H]1C[C@@](O)([C@H](C)[C@H]2CC(C)=C(C)C(=O)O2)[C@@]2(C)CC[C@H]3[C@@H](C[C@H]4O[C@]45CC=CC(=O)[C@]35C)[C@@]12O | 2380 | 270 | 520 | 3850 | 400 | 530 | 3420 |
| CC(=O)O[C@H]1[C@@H]2O[C@]2([C@H](C)[C@H]2CC(C)=C(C)C(=O)O2)[C@@]2(C)CC[C@H]3[C@@H](C[C@@H](O)[C@@]4(Cl)CC=CC(=O)[C@]34C)[C@@]12O | 2280 | 1070 | 690 | 5000 | 780 | 520 | 1420 |
| CC(=O)O[C@H]1C[C@@](O)([C@H](C)[C@H]2CC(C)=C(C)C(=O)O2)[C@@]2(C)CC[C@H]3[C@@H](C[C@@H](O)[C@@]4(O)CC=CC(=O)[C@]34C)[C@@]12O | > 10000 | > 10000 | > 10000 | > 10000 | > 10000 | > 10000 | > 100000 |
| CC(=O)O[C@H]1[C@@H]2O[C@]2([C@H](C)[C@H]2CC(C)=C(C)C(=O)O2)[C@@]2(C)CC[C@H]3[C@@H](C[C@@H](O)[C@@]4(O)CC=CC(=O)[C@]34C)[C@@]12O | > 10000 | > 10000 | > 10000 | > 10000 | > 10000 | > 10000 | 59500 |
